In ChEMBL document CHEMBL3286234, “Synthesis, Characterization, and in Vitro Evaluation of a New TSPO-Selective Bifunctional Chelate Ligand” (ACS Med Chem Lett, 2014):
Active and inactive are the calls of the source. The calls are words filed in the database; no cut-off is given here.

Assays:
Translocator protein = Translocator protein (Rattus norvegicus, UniProt P16257); experiment: Displacement of [3H]PK11195 from TSPO in rat C6 cell membrane after 90 mins by radioligand binding assay; assay type: cell membranes
How it was run: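 Affinity for TSPO was measured on membrane extracts of C6 glioma cells and reported as Ki (nM).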

C6 [1] = experiment: Cytotoxicity against rat C6 cells overexpressing TSPO assessed as inhibition of cell viability after 72 hrs by MTT assay; assay type: functional, cell-based; conditions: C6, 72 h
How it was run: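 Cells exposed to drug over 0.05 to 100 μM at 37 °C for 72 h; IC50 reported.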

A2780 = experiment: Cytotoxicity against cisplatin-sensitive human A2780 cells assessed as inhibition of cell viability after 72 hrs by MTT assay; assay type: functional, cell-based; conditions: A2780, 72 h
How it was run: (§1)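 Cells treated across 0.05 to 100 μM and incubated 72 h at 37 °C; IC50 in μM.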

A2780cisR [2] = experiment: Cytotoxicity against human A2780cisR cells assessed as inhibition of cell viability after 72 hrs by MTT assay; assay type: functional, cell-based; how it was run: as §1
A2780cisR [3] = experiment: Resistance factor, ratio of IC50 for human A2780cisR cells to IC50 for cisplatin-sensitive human A2780 cells; assay type: functional
[4] = Induction of double strand breaks in supercoiled pET plasmid DNA (unknown origin) at 0.5 to 10 uM pretreated for 2 hrs by agarose gel electrophoresis in presence of CuCl2 and GSH
How it was run: (§2)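 Compound preincubated 2 h with CuCl2 (5 equiv) and GSH (50 equiv), then reacted with pET plasmid DNA for 1 h at 37 °C at 0.5, 1, 2 or 10 μM. Forms I, II and III resolved on 1% agarose gel stained with ethidium bromide. Controls were untreated DNA and CuCl2 plus GSH alone.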

[5] = Induction of single strand breaks in supercoiled pET plasmid DNA (unknown origin) at 0.5 to 10 uM pretreated for 2 hrs by agarose gel electrophoresis in presence of CuCl2 and GSH; how it was run: as §2
[6] = Induction of double strand breaks in supercoiled pET plasmid DNA (unknown origin) at 10 uM pretreated for 2 hrs by agarose gel electrophoresis in absence of CuCl2
How it was run: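 Compound at 10 μM, without CuCl2, incubated with pET plasmid DNA. Supercoiled, open circular and linear forms resolved on 1% agarose gel stained with ethidium bromide.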

C6 [7] = experiment: Induction of mitochondrial and nuclear structure modification in rat C6 cells assessed as fragmented nuclei and mitochondria at 10 uM after 24 hrs by MitoTracker Red/DAPI staining based fluorescence microscopy; assay type: functional, cell-based
How it was run: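 C6 glioma cells exposed at 10 μM for 24 h, then stained with MitoTracker Red for mitochondria and DAPI for nuclei. Morphology assessed with a digital imaging system. Untreated cells served as control.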

C6 [8] = experiment: Antiproliferative activity in rat C6 cells assessed as proportion of cells with depolarized mitochondrial membrane potential at 10 uM after 24 hrs by JC-1 staining based flow cytometry (reference value: 0.21%); assay type: functional
C6 [9] = experiment: Cell cycle arrest in rat C6 cells at 10 uM after 24 hrs by propidium iodide staining based flow cytometry; assay type: functional
How it was run: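 C6 glioma cells exposed to 10 μM for 24 h, then cell cycle histograms recorded by flow cytometry. Untreated cells served as control.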

C6 [10] = experiment: Cell cycle arrest in rat C6 cells assessed as proportion of cells at sub-G1 phase at 0.3 uM after 72 hrs by propidium iodide staining based flow cytometry (reference value: 5.89%); assay type: functional
C6 [11] = experiment: Cell cycle arrest in rat C6 cells assessed as proportion of cells at G0/G1 phase at 0.3 uM after 72 hrs by propidium iodide staining based flow cytometry (reference value: 54.94%); assay type: functional
C6 [12] = experiment: Cell cycle arrest in rat C6 cells assessed as proportion of cells at S phase at 0.3 uM after 72 hrs by propidium iodide staining based flow cytometry (reference value: 11.15%); assay type: functional
C6 [13] = experiment: Cell cycle arrest in rat C6 cells assessed as proportion of cells at G2/M phase at 0.3 uM after 72 hrs by propidium iodide staining based flow cytometry (reference value: 28.02%); assay type: functional
[14] = Induction of double strand breaks in supercoiled pET plasmid DNA (unknown origin) at 10 uM pretreated for 2 hrs by agarose gel electrophoresis in presence of CuCl2 and GSH
How it was run: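 Ligand (0.5, 1, 2 or 10 μM) preincubated 2 h with CuCl2 (5 equiv) and GSH (50 equiv), then reacted with pET plasmid for 1 h at 37 °C. Products separated on 1% agarose gel stained with ethidium bromide and scored as supercoiled (I), open circular (II) and linear (III) forms.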

Sequence of Translocator protein (P16257 whole entry, looked up): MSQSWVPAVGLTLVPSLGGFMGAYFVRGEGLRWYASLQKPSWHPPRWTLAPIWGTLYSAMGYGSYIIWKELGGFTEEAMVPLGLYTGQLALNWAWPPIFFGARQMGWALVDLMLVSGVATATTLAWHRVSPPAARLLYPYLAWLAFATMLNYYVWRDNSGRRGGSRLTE

Activity [4]	Activity [5]	Activity [6]	SMILES	Ki (Translocator protein) [µM]	IC50 (C6 [1]) [µM]	IC50 (A2780) [µM]	IC50 (A2780cisR [2]) [µM]	Ratio IC50 (A2780cisR [3])	Activity (C6 [7])	Activity (C6 [8]) [%]	Activity (C6 [9])	Activity (C6 [10]) [%]	Activity (C6 [11]) [%]	Activity (C6 [12]) [%]	Activity (C6 [13]) [%]	Activity [14]
Active	inactive	inactive	CCCN(CCC)C(=O)Cc1c(-c2ccc(Cl)cc2)nc2c(NC(=O)CN(Cc3ccccn3)Cc3ccccn3)cccn12	0.239	0.27	9.02	9.21	1.02	Active	2.47	inactive	9.06	49.07	13.18	28.69	–
–	–	–	CCCN(CCC)C(=O)Cc1c(-c2ccc(Cl)cc2)nc2c(N)cccn12	0.0016	19.7	–	–	–	–	–	–	–	–	–	–	inactive
